# The source made the active and inactive calls. No cut-off for these calls is given here.
# What was measured:
# [1] = Cytotoxicity against mouse 3LL cells by MTT assay; type: functional, cell-based
# MCF7 [2] = assay: Cytotoxicity against human MCF7 cells by MTT assay; type: functional, cell-based
# M059J [3] = assay: Cytotoxicity against human M059J ATCC CRL2366 cells by MTT assay; type: functional, cell-based
# MCF7 [4] = assay: Induction of shift to glycolysis in human MCF7 cells assessed as lactate production at 0.44 uM after 3 hrs; type: functional
# A549 [5] = assay: Cytotoxicity against human A549 cells by MTT assay; type: functional, cell-based
# [6] = Cytotoxicity against human M059K ATCC CRL2365 cells by MTT assay; type: functional, cell-based
# [7] = Inhibition of Electron transport protein complex 1 in bovine heart submitochondrial particles assessed as NADH ubiquinone oxidoreductase oxidase activity by spectrophotometric analysis in presence of exogenous ubiquinone 1; set-up: species or system Bos taurus
# Summary of the method: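 Activated beef-heart inverted SMP were pre-equilibrated with inhibitor 5 min, then NADH was added at 30 °C. Medium: 0.25 M sucrose, 1 mM MgCl2, 2 mM KCN, antimycin A, ubiquinone Q1, 50 mM phosphate pH 7.4. Rate was followed at 340 nm, DMSO ≤2%. IC50 is half-maximal inhibition of control; mean ± SD of three independent experiments.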
# Bos taurus [8] = species: Bos taurus; assay: Inhibition of Electron transport protein complex 1 in bovine heart submitochondrial particles assessed as residual NADH oxidase activity at 1 uM by spectrophotometric analysis
# [9] = Inhibition of Electron transport protein complex 1 in bovine heart submitochondrial particles assessed as NADH oxidase activity by spectrophotometric analysis; set-up: species or system Bos taurus
# Summary of the method: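 Beef-heart inverted SMP (stored at −80 °C in 0.25 M sucrose, 10 mM Tris-HCl pH 7.4) diluted to 0.5 mg/mL and NADH-activated. Inhibitor pre-equilibrated with SMP 5 min in 50 mM Hepes pH 7.5, 5 mM MgCl2. NADH started the reaction. Initial linear rates were read at 340 nm, 30 °C, with DMSO ≤2%. IC50 is half-maximal inhibition of control; mean ± SD, three independent experiments.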
# Bos taurus [10] = species: Bos taurus; assay: Inhibition of Electron transport protein complex 1 in bovine heart submitochondrial particles assessed as residual NADH ubiquinone oxidoreductase oxidase activity at 1 uM by spectrophotometric analysis in presence of exogenous ubiquinone 1
# [11] = Cytotoxicity against human MCF10A cells by MTT assay; type: cell-based; conditions: MCF-10A
# [12] = Cytotoxicity against human MCF10A cells by SRB assay; type: cell-based; conditions: mcf-10a
# M059J [13] = assay: Cytotoxicity against human M059J ATCC CRL2366 cells by SRB assay; type: functional, cell-based
# ATCC CRL2365 = assay: Cytotoxicity against human M059K ATCC CRL2365 cells by SRB assay; type: functional, cell-based
# MCF7 [14] = assay: Cytotoxicity against human MCF7 cells by SRB assay; type: functional, cell-based
# A549 [15] = assay: Cytotoxicity against human A549 cells by SRB assay; type: functional, cell-based
# MCF7 [16] = assay: Induction of shift to glycolysis in human MCF7 cells assessed as lactate production at 0.38 uM after 3 hrs; type: functional
# 3LL = assay: Cytotoxicity against mouse 3LL cells by SRB assay; type: functional, cell-based
# MCF7 [17] = assay: Induction of shift to glycolysis in human MCF7 cells assessed as lactate production at 18.2 uM after 3 hrs; type: functional
# MCF7 [18] = assay: Induction of shift to glycolysis in human MCF7 cells assessed as lactate production at < 0.15 uM after 3 hrs; type: functional
# MCF7 [19] = assay: Induction of shift to glycolysis in human MCF7 cells assessed as lactate production at 6.6 uM after 3 hrs; type: functional
smiles,measurement,setting,value
CCCCc1ccc(OCCC#CC[C@@H](O)[C@H]2CC[C@H]([C@H]3CC[C@H]([C@H](O)CC#CCCOc4ccc(CCCC)cc4)O3)O2)cc1,IC50,[1],0.48 µM
same,IC50,MCF7 [2],> 16 µM
same,IC50,M059J [3],> 16 µM
same,Activity,MCF7 [4],1280 µM
same,IC50,A549 [5],> 16 µM
same,IC50,[6],14.6 µM
same,IC50,[7],1.7 µM
same,Activity,Bos taurus [8],18%
same,IC50,[9],0.0388 µM
same,Activity,Bos taurus [10],25%
same,IC50,[11],> 16 µM
CCCCCCCC#CC[C@@H](O)[C@H]1CC[C@H]([C@H]2CC[C@H]([C@H](O)CC#CCCCCCCC)O2)O1,IC50,[1],5.2 µM
same,IC50,MCF7 [2],7.6 µM
same,IC50,M059J [3],> 20.9 µM
same,Activity,[12],Active
same,Activity,M059J [13],Active
same,IC50,A549 [5],13.2 µM
same,IC50,[6],20.3 µM
same,IC50,[7],0.048 µM
same,Activity,Bos taurus [8],12%
same,Activity,ATCC CRL2365,Active
same,Activity,MCF7 [14],Active
same,IC50,[9],0.0301 µM
same,Activity,A549 [15],Active
same,Activity,Bos taurus [10],18%
same,Activity,MCF7 [16],1080 µM
same,Activity,3LL,Active
same,IC50,[11],2 µM
CCCCc1ccc(OCCCCC[C@@H](O)[C@H]2CC[C@H]([C@H]3CC[C@H]([C@H](O)CCCCCOc4ccc(CCCC)cc4)O3)O2)cc1,IC50,[1],0.64 µM
same,IC50,MCF7 [2],> 16 µM
same,IC50,M059J [3],> 16 µM
same,IC50,A549 [5],> 16 µM
same,IC50,[6],> 16 µM
same,IC50,[7],> 15 µM
same,IC50,[9],0.0196 µM
same,Activity,MCF7 [17],572 µM
same,IC50,[11],> 16 µM
CCCCCC[C@H]1C(=O)O[C@H](C)[C@H](NC(=O)c2cccc(NC=O)c2O)C(=O)O[C@@H](C)[C@@H]1OC(=O)CC(C)C [ANTIMYCIN A],Activity,MCF7 [18],1520 µM
CCCCCCCCCC[C@@H](O)[C@H]1CC[C@H]([C@H]2CC[C@H]([C@H](O)CCCCCCCCCC)O2)O1 [dleta-lac-Acetogenin],IC50,[1],0.99 µM
same,IC50,MCF7 [2],> 20 µM
same,IC50,M059J [3],> 20 µM
same,IC50,A549 [5],> 20 µM
same,IC50,[6],> 20 µM
same,IC50,[7],10.4 µM
same,IC50,[9],0.0123 µM
same,Activity,MCF7 [19],616 µM
same,IC50,[11],> 20 µM

# Source: ChEMBL document CHEMBL1154507, “Synthesis and characterization of Deltalac-acetogenins that potently inhibit mitochondrial complex I” (Bioorg Med Chem, 2009)
